Experiments:
[1] = system: Rattus norvegicus; test: The control period of compound (microg of Fe/15h) for urinary excretion of Iron after peroral administration to the rats; type: functional, Urine
Procedure, shortened: (§1)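 Unloaded normal rats in metabolic cages act as their own controls. Food is withdrawn at 5 p.m. on both days. Control day: 1 mL distilled water po, urine collected until 8 a.m. (15 h), food returned, urine analyzed for iron. Treatment day: chelator 1 mmol/kg po in 1 mL distilled water, then another 15 h urine collection for iron analysis.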

[2] = system: Rattus norvegicus; test: The control period of compound (microg of Fe/h) for biliary excretion of Iron after intravenous administration to the rats; type: functional, Bile
Procedure, shortened: (§2)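 Normal (untreated) rats under pentobarbital anesthesia, bile duct cannulated with PE-10 tubing. Bile collected 30 min for the control rate, then chelator given 0.2 mmol/kg iv by tail vein in deionized water, pH about 7 with sodium bicarbonate, and bile collected a further 2 h. Bile mass measured and iron determined by atomic absorption spectrometry; rate expressed per hour. Controls received pentobarbital only.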

[3] = system: Rattus norvegicus; test: The treatment period of compound (microg of Fe/h) for biliary excretion of Iron after intravenous administration to the rats; type: functional, Bile; procedure, shortened: as §2
[4] = system: Rattus norvegicus; test: The treatment period of compound (microg of Fe/15h) for urinary excretion of Iron after peroral administration to the rats; type: functional, Urine; procedure, shortened: as §1
[5] = system: Rattus norvegicus; test: The control period of compound (microg of Fe/15h) for urinary excretion of Iron after intravenous administration to the rats; type: functional, Urine
Procedure, shortened: (§3)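 Unloaded normal rats, each serving as its own control, housed in metabolic cages. Control day: 1 mL distilled water/200 g body weight iv, urine collected 15 h (5 p.m.–8 a.m.) and analyzed for iron. Next day: chelator 0.2 mmol/kg iv by tail vein under ether anesthesia in 1 mL deionized water, pH about 7 with sodium bicarbonate; urine again collected 15 h for iron.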

[6] = system: Rattus norvegicus; test: The treatment period of compound (microg of Fe/15h) for urinary excretion of Iron after intravenous administration to the rats; type: functional, Urine; procedure, shortened: as §3

Row | SMILES | Control period [1] | Control period [2] | Treatment period [3] | Treatment period [4] | Control period [5] | Treatment period [6]
1 | Cn1cc(O)c(=O)cc1C(=O)O | 497 ng of Fe/15 h | 0.34 | 5.87 | 6740 ng of Fe/15 h | 410 ng of Fe/15 h | 6830 ng of Fe/15 h
2 | O=C(O)c1cc(=O)c(O)co1 | – | 0.35 | 0.46 | – | – | –
3 | O=c1cc(CO)n(CCS(=O)(=O)O)cc1O | 296 ng of Fe/15 h | 0.35 | 9.96 | 350 ng of Fe/15 h | 504 ng of Fe/15 h | 2200 ng of Fe/15 h
4 | Cc1c(O)c(=O)ccn1C [DEFERIPRONE] | 400 ng of Fe/15 h | 0.36 | 4.78 | 17400 ng of Fe/15 h | 490 ng of Fe/15 h | 8370 ng of Fe/15 h
5 | O=c1cc(CO)occ1O [KOJIC ACID] | – | 0.31 | 0.28 | – | – | –

From ChEMBL document CHEMBL1127750, “Enhancement of iron excretion via monoanionic 3-hydroxypyrid-4-ones” (1994)
